Screens (PubChem)
An excerpt weighted towards active compounds, which were near 3.1% of everything screened.
rRNA inh HTS: inhibitors of bacterial rRNA selective over humanized ribosomes. E. coli WT GFP vs humanized-ribosome RFP mutants, fluorescence, 24 h; hits give low values; DMSO median 0, no signal -100. GFP signal change (wild-type ribosome), % (no concentration beside the values). 350,000 tested, 1.6% active;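 active = significant combined selectivity score with lowered wild-type GFP, culture density cut under 30%, mutant RFP and density less affected; inactive = any of these conditions unmet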
E-sel inducer: induces E-selectin expression in human endothelial cells. P16581. HUVEC E-selectin immunofluorescence imaging; normalized: neutral wells 0, TNF-alpha wells 100. activation, % at 7.58 µM. 260,000 tested, 0.37% active. AID 686992;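 active = mean E-selectin-positive cell signal at least 10% of the positive control, reached in at least 60% of replicates, without over 20% cell loss; inconclusive = no rule given, readout overlaps actives, possibly toxicity-flagged; inactive = the rest, including those meeting only one limit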
Target sequence (P16581 whole entry, looked up): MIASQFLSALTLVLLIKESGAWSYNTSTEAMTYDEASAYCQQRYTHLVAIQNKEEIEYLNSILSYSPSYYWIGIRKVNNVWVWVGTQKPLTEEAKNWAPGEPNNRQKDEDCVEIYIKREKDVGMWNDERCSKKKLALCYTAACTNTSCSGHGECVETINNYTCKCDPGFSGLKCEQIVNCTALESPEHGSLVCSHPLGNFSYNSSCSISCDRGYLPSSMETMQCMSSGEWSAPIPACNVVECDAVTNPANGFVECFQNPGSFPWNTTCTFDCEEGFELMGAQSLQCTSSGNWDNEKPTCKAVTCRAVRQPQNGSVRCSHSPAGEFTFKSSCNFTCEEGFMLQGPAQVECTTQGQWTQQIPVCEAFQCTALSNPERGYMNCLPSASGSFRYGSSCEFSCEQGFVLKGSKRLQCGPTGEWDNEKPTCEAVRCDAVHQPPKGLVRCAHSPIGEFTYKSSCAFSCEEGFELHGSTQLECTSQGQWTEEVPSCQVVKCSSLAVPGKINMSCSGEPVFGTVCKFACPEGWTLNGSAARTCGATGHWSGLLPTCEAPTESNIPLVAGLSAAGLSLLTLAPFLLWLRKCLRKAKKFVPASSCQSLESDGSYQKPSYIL
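assay system = HUVEC, human umbilical vein endothelial cells | input = 3,000 HUVEC seeded per well | medium = EGM-2 growth medium on 0.1% gelatin-coated wells | dosing = one compound dose added by pin transfer | signal = immunofluorescence imaging | read-out basis = % PE-positive cells | control set = TNF-alpha, DMSO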
Cneo AK release: Cryptococcus neoformans lysis via adenylate kinase release; AID 651654; C. neoformans lysis, adenylate kinase release luminescence, 4 h; normalised: neutral wells 0, clomiphene wells 100; lysis activity, % at 15 µM; 360,000 tested, 0.2% active;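 active = mean lysis activity across replicates of at least 80%, whatever share of replicates individually reach that level; inactive = mean lysis activity below 80%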
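Signal: Adenylate kinase release luminescence | Assay system: Log-phase Cryptococcus neoformans yeast cells | Input: Cells at 5 × 10^6 per mL | Buffer or medium: Fresh YPD growth medium | Compound: Single dose | Schedule: Static 4 h at 37 °C with compound, 1 h detection | Controls: Clomiphene | Read-out: Luminescence rise reflecting yeast cell lysis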
miR122 inh: inhibitors of miR-122 in Huh7 cells | Huh7 miR-122 Renilla luciferase sensor, 48 h; neutral wells = 0, positive control = 100 | activation (reporter increase), % at 12.5 µM | 340,000 tested, 0.3% active | AID 602342;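 active = mean replicate activation score at least 90 and every replicate individually at or above 90; inconclusive = only one of the two criteria met; inactive = neither criterion met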;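 note: higher luciferase means less miR-122 activity so hits act as miR-122 inhibitors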
DENV2 CPE: protects cells from dengue virus 2 cytopathic effect | CPE inhibition, % at 9.99 µM | DENV2-infected cells, cytopathic effect rescue, plate reader | AID 651640 | 350,000 tested, 1.7% active; in the data active = CPE inhibition above about 20%, passing the limit was not always enough; inconclusive = no clear call, values can overlap the other calls; tested in BHK-21 cells;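 note: 0% = median of neutral control wells and 100% = median of positive control wells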
Numbers without * were called inactive; [ ] = another dose, or the depositor's remark.

Screening COc1ccc(F)cc1S(=O)(=O)NC1CCCCCC1 returned Cneo AK release 2.3 and miR122 inh 104.7*.
`CO[C@@H]1CC[C@@H]2CCN(C)C(=O)CCCN(C)C(=O)c3cccc(C#N)c3OC[C@H]1O2` gave rRNA inh HTS 1.0, E-sel inducer -0.1, Cneo AK release -2.2 and DENV2 CPE -3.8.
Screening CC(C)NC(=O)Nc1ccc2c(c1)CC(=O)N([C@H](C)CO)C[C@H](C)[C@@H](CN(C)C)O2 returned rRNA inh HTS -0.4, E-sel inducer -0.1, Cneo AK release -1.0, miR122 inh -6.2[16.7 µM] and DENV2 CPE -4.3.
`COc1ccc(NC(=O)N[C@H]2CC[C@@H](CCn3cc(C4(O)CCCC4)nn3)O[C@@H]2CO)cc1` gave rRNA inh HTS 1.2, E-sel inducer 0.2, Cneo AK release 0.1 and DENV2 CPE 93.2*.
CCC(C)OC1OC(CO)C(O)C(O)C1NC(C)=O (stereo not drawn) was read as rRNA inh HTS 10.8 and E-sel inducer -1.4.
Screening CC(=O)N(C)C[C@H]1[C@H](c2ccc(-c3ccccc3F)cc2)[C@@H](CO)N1C(C)=O returned rRNA inh HTS -0.2, E-sel inducer 0.9, Cneo AK release 39.9, miR122 inh -5.1[16.7 µM] and DENV2 CPE 31.7*.
Screening COc1ccc(CC(=O)OCC(=O)NCc2ccc(F)cc2)cc1 returned rRNA inh HTS 8.0, E-sel inducer 0.6, Cneo AK release 1.5, miR122 inh -5.3 and DENV2 CPE -7.9.
COc1ccc2c3c([nH]c2c1)[C@@H](CO)N(C(=O)CC1CC1)CC31CN(Cc2ccncc2)C1 was read as rRNA inh HTS -2.8, E-sel inducer -0.3 and DENV2 CPE inconclusive.
Screening CO[C@@H]1CN(C)C(=O)c2ccc(NC(C)=O)cc2OC[C@@H](C)N(C(=O)Cc2cccnc2)C[C@H]1C returned rRNA inh HTS 3.3, E-sel inducer -0.6, Cneo AK release 97.4* and DENV2 CPE inconclusive.
Screening O=C(Nc1cccc(F)c1)N1CCCCN2[C@@H](CO)[C@H](c3ccc(C#Cc4cccnc4)cc3)[C@@H]2C1 returned rRNA inh HTS -35.6, E-sel inducer 0.2, Cneo AK release 2.1, miR122 inh -4.5[16.7 µM] and DENV2 CPE 0.8.
COc1ccc2c3c([nH]c2c1)[C@H](CO)N(C(=O)Nc1cccc(F)c1)CC31CN(S(=O)(=O)c2ccccc2)C1 was read as rRNA inh HTS -6.8, E-sel inducer -0.4 and DENV2 CPE 79.2*.
Screening Cc1noc(C)c1NC(=O)N(C)C[C@@H]1Oc2ccc(NC(=O)Cn3cnnn3)cc2C(=O)N([C@@H](C)CO)C[C@@H]1C returned rRNA inh HTS 0.6, E-sel inducer 102.7*, Cneo AK release 0.3, miR122 inh -1.2[16.7 µM] and DENV2 CPE 4.0.
Screening COc1ccc(S(=O)(=O)N2CC[C@@H]3[C@H]2c2cc(-c4ccccc4F)ccc2N(C)[C@H]3CO)cc1 returned rRNA inh HTS 1.8, E-sel inducer 0.2, Cneo AK release 2.4, miR122 inh 23.6[16.7 µM] and DENV2 CPE 25.5*.
Screening CC(C)NC(=O)N(C)C[C@@H]1Oc2ccc(N(S(C)(=O)=O)S(C)(=O)=O)cc2C(=O)N(C)C[C@@H]1C returned rRNA inh HTS 1.3.
COCC(=O)N1CC2(C1)CN(Cc1cc(F)ccc1F)[C@H](CO)c1[nH]c3cc(OC)ccc3c12 was read as rRNA inh HTS -3.2, E-sel inducer -0.1 and DENV2 CPE -4.7.
`Cc1noc(C)c1NC(=O)N(C)C[C@H]1OCCCC[C@@H](C)Oc2ccc(NC(=O)c3ccncc3)cc2C(=O)N([C@H](C)CO)C[C@@H]1C` gave rRNA inh HTS 1.3, E-sel inducer 0.0, Cneo AK release -2.2, miR122 inh 0.0[16.7 µM] and DENV2 CPE 5.1.
Screening COc1ccc(OC)c(NC(=O)Nc2c(O)ccc3ccccc23)c1 returned rRNA inh HTS -27.1*, E-sel inducer -0.1, Cneo AK release -2.2, miR122 inh 10.6 and DENV2 CPE 3.3.
CCn1c(-c2cc(-c3ccc(C)cc3)nc3ccccc23)n[nH]c1=S was read as rRNA inh HTS -28.8, E-sel inducer -0.1, Cneo AK release 0.8, miR122 inh -3.2 and DENV2 CPE inconclusive.
Screening Cn1c(N)c(C(=O)COC(=O)CCc2ccccc2)c(=O)n(C)c1=O returned rRNA inh HTS -13.7, E-sel inducer 107.0*, Cneo AK release -0.3, miR122 inh -9.8 and DENV2 CPE 8.9.
Screening O=C(CNC(c1ccccc1)c1ccccc1)Nc1ccccc1Br returned rRNA inh HTS -33.0*, E-sel inducer 4.1, Cneo AK release -1.2, miR122 inh -9.9 and DENV2 CPE -0.5.
For COc1ccc(NC(=O)Nc2ccc3c(c2)CC(=O)N([C@H](C)CO)C[C@H](C)[C@@H](CN(C)C(=O)Nc2ccc(C(F)(F)F)cc2)O3)cc1 the results were rRNA inh HTS -3.6, Cneo AK release -3.1, miR122 inh -4.7[16.7 µM] and DENV2 CPE -19.3.
For COc1ccc(CN2C[C@H](C)[C@@H](OC)CN(C)C(=O)c3cc(NC(=O)c4nc5ccccc5s4)ccc3OC[C@@H]2C)cc1 the results were rRNA inh HTS -2.3, E-sel inducer 0.2, Cneo AK release -1.3 and DENV2 CPE 31.0*.
For CC(=O)NC[C@H]1[C@H](c2ccc(-c3ccccc3F)cc2)[C@H](CO)N1C(=O)C1CC1 the results were rRNA inh HTS -3.2, E-sel inducer 0.0, Cneo AK release -0.4, miR122 inh -7.1[16.7 µM] and DENV2 CPE 53.1*.
For COc1ccccc1-c1nnc(C2CCN(S(=O)(=O)c3ccc([N+](=O)[O-])cc3)CC2)o1 the results were rRNA inh HTS 9.0, Cneo AK release -1.8, miR122 inh -1.5 and DENV2 CPE 1.4.
`FC(F)(F)c1cccnc1Oc1ccc(C2=NCCS2)cc1` gave Cneo AK release 3.6, miR122 inh -3.4 and DENV2 CPE 68.4*.
Screening COCC#Cc1ccc2c(c1)O[C@H](CN(C)Cc1ccccc1)[C@H](C)CN([C@H](C)CO)S2(=O)=O returned rRNA inh HTS -2.2, E-sel inducer 0.1, Cneo AK release -0.4, miR122 inh 8.6[16.7 µM] and DENV2 CPE 1.7.
For C[C@@H]1CN([C@@H](C)CO)C(=O)c2cc(NS(=O)(=O)c3ccccc3)ccc2O[C@H]1CN(C)C(=O)NC1CCCCC1 the results were rRNA inh HTS 1.9, E-sel inducer -20.3, Cneo AK release 111.7*, miR122 inh 7.1[16.7 µM] and DENV2 CPE 3.0.
For CCOc1cccc(C(=O)Nc2ccc(N3CCCC3)cc2)c1 the results were rRNA inh HTS -19.1*, Cneo AK release 2.2, miR122 inh 2.3 and DENV2 CPE 7.0.
COc1ccc(N2C(=O)C(CC(=O)Nc3ccc(Cl)cc3)N(NC(=O)c3cccc(F)c3)C2=S)cc1 (stereo not drawn) was read as rRNA inh HTS -17.4*, E-sel inducer -1.0, Cneo AK release 0.5, miR122 inh 0.5 and DENV2 CPE 12.7.
Screening COc1ccccc1S(=O)(=O)N[C@@H]1CC[C@H](CC(=O)NCc2cc(F)cc(F)c2)O[C@@H]1CO returned rRNA inh HTS -1.1, E-sel inducer 0.1 and DENV2 CPE 4.3.
